Experimental data published in ChEMBL document CHEMBL1125792, “Complexes of .NO with nucleophiles as agents for the controlled biological release of nitric oxide. Vasorelaxant effects” (J Med Chem, 1991).

Key:
[1] = Rate constant for loss of chromophore; format: ADME
Outline: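 UV decay of the 230–260 nm chromophore. Compound dissolved in 0.01 M KOH, then diluted with a large excess of pH 7.4 phosphate buffer in a thermostated 37 °C cuvette. Spectra were recorded within 1–2 s and intermittently afterward. First-order k was taken from the slope of ln(A − A∞) versus time; t1/2 was derived from k.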

[2] = species: Oryctolagus cuniculus; test: Vasorelaxant activity against isolated vascular ring preparation from rabbit thoracic aorta; format: functional
[3] = species: Oryctolagus cuniculus; test: Peak relaxation(Rm) of the vascular ring by the compound at highest concentration; format: functional
[4] = Half-life was determined; conditions: pH 7.4 phosphate buffer at 37 °C

Compound | k [1] [s⁻¹] | EC50 [2] [nM] | Rm [3] [%] | half-life [4] [min]
CCN(CC)/[N+]([O-])=N\[O-].[Na+] | 0.0054 | 190 | 86 | 2.1
CC(C)N[N+]([O-])=N[O-].[Na+] | 0.0051 | 450 | 85 | 2.3
N.N.O=NN(O)S(=O)(=O)O | 0.0017 | 62000 | 58 | 6.8
NCCCNCCCCN(CCCN)/[N+]([O-])=N\O | 0.0003 | 6200 | 56 | 39
[Na+].[Na+].[O-][N+]([O-])=NO [ANGELI'S SALT] | 0.005 | 590 | 74 | 2.3
